As a reminder, the IC50 is the point on the concentration scale where inhibition reaches its midpoint. A lower IC50 goes with greater potency in that assay.

Consider six molecules from ChEMBL document CHEMBL1132831, “Synthesis and characterization of a potent and selective protein tyrosine phosphatase inhibitor, 2” (Bioorg Med Chem Lett, 2000).

Test system in the first assay: not listed separately
Nature of the assay: The compound was evaluated for its inhibitory effect of dual specificity phosphatases of VHR. In short, it runs like this: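 Bacterially expressed GST-VHR fusion protein with 1 mM p-nitrophenyl phosphate in 25 mM MOPS pH 6.5, 5 mM EDTA, 1 mM dithiothreitol. Compound was present at various concentrations from 30 nM during 30 min at 37 °C. NaOH was then added and absorbance read at 405 nm. IC50 was derived by nonlinear regression.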
Turning to `CSc1ccnc(C[S+]([O-])c2nc3cc(OC(C)C)ccc3[nH]2)c1` (configuration not stated), the IC50 came to 50.2 µM.
Same read-out and setting: in the case of VANADATE it was 106 µM.

The target in the next assay is T1, Receptor-type tyrosine-protein phosphatase C (Homo sapiens, UniProt P08575).
T1 sequence (P08575 whole entry): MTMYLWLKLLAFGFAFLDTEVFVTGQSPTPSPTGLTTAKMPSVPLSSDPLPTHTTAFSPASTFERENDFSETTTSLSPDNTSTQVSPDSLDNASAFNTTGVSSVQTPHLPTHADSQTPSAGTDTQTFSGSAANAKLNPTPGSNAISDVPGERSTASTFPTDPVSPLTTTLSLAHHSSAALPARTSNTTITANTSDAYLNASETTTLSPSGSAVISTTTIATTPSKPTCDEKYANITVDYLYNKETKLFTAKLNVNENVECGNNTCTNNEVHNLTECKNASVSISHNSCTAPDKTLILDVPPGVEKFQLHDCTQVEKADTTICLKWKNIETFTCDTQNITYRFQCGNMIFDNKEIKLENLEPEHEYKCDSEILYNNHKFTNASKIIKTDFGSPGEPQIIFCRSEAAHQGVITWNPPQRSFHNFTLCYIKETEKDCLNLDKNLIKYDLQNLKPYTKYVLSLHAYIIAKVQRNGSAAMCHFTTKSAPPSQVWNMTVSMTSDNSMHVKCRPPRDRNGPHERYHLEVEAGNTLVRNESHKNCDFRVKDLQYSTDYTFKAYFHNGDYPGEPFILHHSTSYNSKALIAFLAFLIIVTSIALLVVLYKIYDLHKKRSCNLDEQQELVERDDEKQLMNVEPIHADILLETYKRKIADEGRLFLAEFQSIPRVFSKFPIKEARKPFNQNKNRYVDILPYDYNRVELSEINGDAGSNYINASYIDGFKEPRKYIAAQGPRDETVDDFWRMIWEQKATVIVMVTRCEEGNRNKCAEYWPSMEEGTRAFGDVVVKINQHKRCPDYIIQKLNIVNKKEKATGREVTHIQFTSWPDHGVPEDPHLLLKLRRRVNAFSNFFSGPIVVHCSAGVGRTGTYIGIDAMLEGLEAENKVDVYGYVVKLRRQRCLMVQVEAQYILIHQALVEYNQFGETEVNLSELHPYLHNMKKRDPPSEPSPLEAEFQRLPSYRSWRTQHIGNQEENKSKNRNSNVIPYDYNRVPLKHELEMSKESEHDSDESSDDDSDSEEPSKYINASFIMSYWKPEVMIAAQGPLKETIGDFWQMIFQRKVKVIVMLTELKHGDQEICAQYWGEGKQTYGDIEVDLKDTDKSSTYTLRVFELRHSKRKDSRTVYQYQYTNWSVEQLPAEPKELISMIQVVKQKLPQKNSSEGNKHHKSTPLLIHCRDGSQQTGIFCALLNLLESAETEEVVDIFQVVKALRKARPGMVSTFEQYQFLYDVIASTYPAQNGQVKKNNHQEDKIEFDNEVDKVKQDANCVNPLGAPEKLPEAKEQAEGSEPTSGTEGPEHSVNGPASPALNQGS
Description: The compound was evaluated for its inhibitory activity towards Protein tyrosine phosphatase of CD45. An outline of the steps:
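Commercial enzyme with 1 mM p-nitrophenyl phosphate in 25 mM MOPS pH 6.5, 5 mM EDTA, 1 mM dithiothreitol. Compound was tested at various concentrations from 30 nM, with a 30 min incubation at 37 °C. The reaction was stopped with 1 N NaOH and read at 405 nm. IC50 was obtained by nonlinear regression curve fitting.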
On to `CSc1ccnc(CSc2nc3ccc(OC(C)C)cc3[nH]2)c1`, for which the IC50 was > 1000 µM.
On the same count and under the same terms, next, `CSc1ccnc(C[S+]([O-])c2nc3ccc(OC4CCCCC4)cc3[nH]2)c1` (configuration not stated): 80.5 µM; `CSc1ccnc(C[S+]([O-])c2nc3cc(OC(C)C)ccc3[nH]2)c1` (configuration not stated): 0.28 µM; `Cc1ccnc(C[S+]([O-])c2nc3ccc(OC(C)C)cc3[nH]2)c1` (configuration not stated): 380 µM.
`CC(C)Oc1ccc2[nH]c([S+]([O-])Cc3ccccn3)nc2c1` (configuration not stated) registered an IC50 of 120 µM.
